A selection: hits, their analogues and other compounds. The true share with any hit is near 3%.
Hsp70 act: transcriptional activators of Hsp70. activation, % at 10 µM. 0.04% of 200,000 active. AID 1203. HeLa Hsp70 promoter luciferase reporter, luminescence; scaled: vehicle 0, proteasome-inhibitor control 100%;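 active means activation above the mean across all tested compounds plus 3 SD, cutoff set per campaign, cut at about 5.5% in these data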;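 further: 100% = MG132 at 30 µM as the positive control and 0% = DMSO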
Wee1 degr inh: human Wee1 degradation inhibition, primary screen; P30291; reporter increase, % at 5 µM; 1.2% of 220,000 active; HeLa Luc-Wee1K328M stability, luciferase luminescence; 100% = proteasome inhibitor MG132 effect; AID 1321;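 active means activation above the mean of all tested compounds plus 3 SD, set per screening run, cut at about 8.8% in these data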;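 further: cells exposed to compound for 20 h before luminescence read; 0% = DMSO alone and 100% = MG132 at 30 µM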
NPY-Y1 PAM-ag: human NPY-Y1 potentiation or agonism, primary screen. P25929. NPY-Y1 expressing cells, potentiator/agonist activation. activation, % at 3.6 µM. 0.37% of 220,000 active; in the data active means activation above about 33%, passing the limit was not always enough;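 further: cells stimulated with NPY at EC10 then isoproterenol at EC100; 0% = low agonist plus stimulus and 100% = saturating agonist plus stimulus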
NPY-Y2 antag: blocks the human neuropeptide Y Y2 receptor | 0.99% of 140,000 active | P49146 | inhibition, % at 2.7 µM | NPY-Y2 expressing cells, antagonist mode | AID 793; in the data active means inhibition above about 17%;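 further: 0% = vehicle with agonist challenge and 100% = reference antagonist with challenge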
Target sequence (P49146 whole entry, looked up): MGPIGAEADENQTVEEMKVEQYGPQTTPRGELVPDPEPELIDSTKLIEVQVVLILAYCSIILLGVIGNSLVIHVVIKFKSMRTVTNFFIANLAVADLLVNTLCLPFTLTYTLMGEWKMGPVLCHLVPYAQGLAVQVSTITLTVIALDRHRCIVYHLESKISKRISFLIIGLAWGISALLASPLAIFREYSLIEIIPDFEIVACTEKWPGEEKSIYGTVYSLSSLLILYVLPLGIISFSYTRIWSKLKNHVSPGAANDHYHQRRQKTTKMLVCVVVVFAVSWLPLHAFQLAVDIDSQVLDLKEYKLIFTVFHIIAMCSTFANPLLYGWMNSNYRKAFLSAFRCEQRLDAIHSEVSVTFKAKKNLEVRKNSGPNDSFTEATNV
NPY-Y2 PAM-ag: potentiators or agonists of human neuropeptide Y receptor Y2; P49146; cells expressing NPY-Y2, potentiator/agonist read-out; activation, % at 3.6 µM; 0.45% of 220,000 active; in the data active means activation above about 27%;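 further: cells stimulated with NPY near EC25 plus isoproterenol at EC100; 0% = vehicle plus submaximal agonist and 100% = vehicle plus saturating agonist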
NPY-Y1 antag: blocks the human neuropeptide Y Y1 receptor | P25929 | HEK293-CNG Y1 cells, membrane potential fluorescence; NPY at EC95, then isoproterenol | inhibition, % at 3.6 µM | 1% of 200,000 active | AID 1040;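 active means inhibition above the campaign mean inhibition of all tested compounds plus 3 SD, cut at about 20% in these data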;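 further: 0% = DMSO wells given NPY plus isoproterenol and 100% = isoproterenol alone without NPY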
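Material: HEK293 Y1/CNG channel cell line | Also added: NPY (25 nM), isoproterenol (1 µM), Ro 20-1724 (25 µM) | Compound: One concentration, 3.6 µM, in 0.4% DMSO | Schedule: 3 h dye uptake, 1 h room-temperature compound, 45 min post-isoproterenol | Signal: Membrane-potential fluorescent dye readout | Read-out: % inhibition of NPY effect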
NPY1 antag ctr: counter-screen for NPY-Y2 antagonists: human NPY-Y1 antagonism; inhibition, % at 3.6 µM; shares compounds with NPY-Y2 antag; AID 1256; 19% of 710 active; cell-based NPY-Y1 antagonism counterscreen; in the data active means inhibition above about 20%;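 further: cells challenged with NPY then isoproterenol with cAMP sensed through a CNG channel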
NPY2 antag conf: human NPY-Y2 antagonism, confirmation; shares compounds with NPY-Y2 antag; HEK293 NPY-Y2 CNG channel, membrane potential fluorescence; inhibition, % at 2.8 µM; 32% of 710 active;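 active means mean inhibition of triplicate wells above the hit cutoff set in the primary screen, cut at about 17% in these data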;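 further: 0% = DMSO with NPY challenge and 100% = BIIE0246 high control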
An asterisk follows results filed as active; . = no result given.

SMILES | Hsp70 act | Wee1 degr inh | NPY-Y1 PAM-ag | NPY-Y2 antag | NPY-Y2 PAM-ag | NPY-Y1 antag | NPY1 antag ctr | NPY2 antag conf
COc1ccc(/C=C2\SC(=S)N(CC(=O)OCC(=O)Nc3cc(Cl)cc(Cl)c3)C2=O)cc1 | . | -1 | -19 | . | -7 | . | . | .
Nc1ccc2c(c1)C(=O)C(=O)c1ccccc1-2 | 0 | -2 | -9 | 48* | -3 | 9 | 17 | 35*
N=c1c(C(=O)NCc2ccccc2)cc2c(=O)n3ccccc3nc2n1Cc1ccco1 | 0 | -2 | 5 | 23* | 6 | 10 | 6 | 5
COCCN(C(=O)Cn1nnc2ccccc21)C(C(=O)NC1CCCCC1)c1ccc(OC)cc1OC (stereo not given) | 0 | 1 | -95 | 19* | -53 | 20 | 18 | 17
CCc1nc(N(CC)CC)c2oc3ccccc3c2n1 | 0 | 6 | -15 | 19* | -9 | 14 | 9 | 6
O=C1C2CC=C(Cl)CC2C(=O)N1CC1Cc2ccccc2CO1 (stereo not given) | 0 | -3 | -5 | 28* | -26 | 11 | 9 | 23*
CC(=O)c1ccc(NC(=S)Nc2cccc(Cl)c2C)cc1 | 0 | -4 | 4 | . | 14 | 4 | . | .
Cc1ccccc1NC(=O)c1cccc2nc3ccccc3nc12 | 0 | -1 | 20 | 19* | 6 | -6 | -2 | -4
Cc1ccc(-n2nc(C(=O)c3ccccc3)n3c(=O)c(Cc4ccccc4)nnc23)cc1 | 0 | 0 | -41 | 18* | -21 | 17 | 73* | 99*
Cc1cccc(OCc2nc(C#N)c(NCc3ccc4c(c3)OCO4)o2)c1 | 0 | -3 | -32 | 27* | -23 | 12 | 15 | 13
Cc1ccc(C)c(NS(=O)(=O)c2cc(C(=O)Nc3ccccc3-c3ccccc3)ccc2Cl)c1 | -1 | -1 | 3 | 69* | -33 | 1 | 2 | 103*
CCc1cccc(CC)c1NC(=O)Cn1c(-c2ccccc2Cl)nc2ccccc21 | 0 | 4 | -2 | 24* | -4 | 8 | 13 | 11
Cc1cccc(-c2noc(CCC(=O)NCc3ccccc3)n2)c1 | 0 | -3 | -46 | 11 | -25 | 8 | . | .
CCC(Oc1ccc2c(=O)c(-c3ccccc3OC)coc2c1)C(=O)OCc1ccccc1 (stereo not given) | 0 | 1 | -17 | 37* | -18 | 2 | 6 | 66*
O=C(NC1CCCCC1)C(c1ccco1)N(Cc1cccnc1)C(=O)C1COc2ccccc2O1 (stereo not given) | 0 | 0 | -20 | 19* | -5 | 15 | 4 | 6
CCN(CC)c1ccc(C(=O)OCC(=O)Nc2ccccc2-c2ccccc2)cc1 | 0 | -2 | -29 | 21* | 0 | 6 | 12 | 11
CC1=CC(C)(C)N(C(=O)CCl)c2cc(C)ccc21 | 0 | 0 | 8 | . | 2 | 0 | . | .
CC(C)CC(c1nnnn1Cc1ccco1)N1CCN(C2CCCC2)CC1 (stereo not given) | 0 | -2 | -27 | 19* | -21 | 10 | 7 | 4
CCCC(c1nnnn1C1CCCC1)N1CCN(c2ccccc2F)CC1 (stereo not given) | 0 | -2 | -3 | 18* | -17 | 14 | 18 | 4
Cc1ccc(-n2nnnc2SCC(=O)N(CC(C)C)c2c(N)n(CC(C)C)c(=O)[nH]c2=O)cc1 | 0 | 7 | -1 | . | -3 | 3 | . | .
Cc1cc(NC(=O)c2ccccc2)n(-c2ccccc2)n1 | 0 | -2 | 5 | . | 9 | -1 | . | .
CCN(CC)CC(=O)c1ccc(-c2ccccc2)cc1 | 0 | -1 | -33 | 6 | -28 | 12 | . | .
Cc1nn(C(C)(C)C)c(OC(=O)c2ccc(Br)o2)c1Sc1ccccc1 | 0 | 1 | 8 | 18* | 10 | 6 | 5 | 16
CCCc1cc(-c2n[nH]c(=S)n2C(C)c2ccccc2)cs1 (stereo not given) | 0 | 8 | -10 | 20* | -21 | 18 | 15 | 11
CNC(=O)CSc1nnc(-c2ccccn2)n1Cc1ccco1 | . | 3 | 16 | . | 21 | . | . | .
SMILES | Hsp70 act | Wee1 degr inh | NPY-Y1 PAM-ag | NPY-Y2 antag | NPY-Y2 PAM-ag | NPY-Y1 antag | NPY1 antag ctr | NPY2 antag conf
CCc1ccc(C(CNC(=O)c2ccc3c(=O)n(-c4ccccc4F)c(=S)[nH]c3c2)N(C)C)cc1 (stereo not given) | 0 | 2 | 22 | . | -4 | -3 | . | .
CN1C(=O)NC2(O)C(=O)c3ccccc3C12O (stereo not given) | 0 | 2 | -18 | 19* | -7 | 5 | -1 | 3
CCOc1ccc(CNC(=S)N/N=C/c2cccnc2)cc1 | 0 | -2 | -50 | 8 | -4 | 8 | . | .
CCC(C)(C(=O)NC1CCCC1)N(CC1CCCO1)C(=O)c1ccc2c(c1)OCO2 (stereo not given) | 0 | -1 | 4 | 14 | -11 | 14 | . | .
COc1ccccc1C/C(N)=N/OC(=O)COc1ccccc1C | 0 | -2 | -32 | 28* | -19 | 2 | 6 | 4
CC(=O)OCC(=O)Nc1ccc([N+](=O)[O-])cc1Cl | 1 | 2 | -10 | . | -1 | -3 | . | .
CCN1C(=O)C2(C(C#N)=C(N)Oc3n[nH]c(C(C)C)c32)c2ccccc21 (stereo not given) | 1 | -2 | -15 | 2 | -25 | 2 | . | .
CCCn1c(SCc2nc(-c3cccs3)no2)nnc1-c1ccncc1 | 0 | -2 | -14 | 4 | -3 | -3 | . | .
CCn1cc(/C=C/C(=O)c2ccc(O)cc2)c(C)n1 | 0 | -1 | 3 | . | 1 | 2 | . | .
CC(NC(=O)c1ccccc1Cl)C1COc2ccccc2O1 (stereo not given) | 0 | 4 | 24 | 1 | -6 | 8 | . | .
CC1(C)Cc2ccccc2-c2nnc(SCc3ccccc3)n21 | 0 | 2 | -40 | 17* | -8 | 10 | 6 | 3
Cc1c(Nc2scc(-c3ccccc3)[n+]2-c2ccccc2)c(=O)n(-c2ccccc2)n1C | 0 | 2 | 22 | . | 12 | 5 | . | .
Cc1ccccc1/C=C/c1nc2ccccc2c(=O)n1CCc1ccccc1 | 0 | -1 | -10 | 23* | 5 | 2 | 18 | 29*
Cc1c(CNC(=O)c2c([N+](=O)[O-])cnn2C)cnn1C | 0 | 4 | 16 | . | -3 | -2 | . | .
COc1ccccc1NC(=O)c1ccc(COc2ccc3c(c2)CCC3)cc1 | 0 | 0 | -8 | 22* | 3 | 4 | 4 | 16
COc1ccc(C2C(Oc3ccccc3)C(=O)N2c2ccc(C)c(C)c2)cc1OC (stereo not given) | 0 | 1 | -11 | 15 | -1 | 15 | . | .
Cc1ccc(S(=O)(=O)O/N=C2\CCCc3ccccc32)cc1 | 0 | -2 | -8 | 2 | -1 | 4 | . | .
COC(=O)c1c(C)oc2ccc(N(C(=O)c3ccncc3)S(=O)(=O)c3ccc4ccccc4c3)cc12 | 0 | -2 | -18 | 23* | -31 | 3 | 19 | 31*
O=C(/C=C/c1cccc(Cl)c1)c1nc2ccccc2[nH]1 | 0 | -1 | 4 | 18* | -10 | 3 | 12 | 34*
